Test results from ChEMBL document CHEMBL1759959, “Synthesis and antitumor activity of 10-arylcamptothecin derivatives” (Bioorg Med Chem Lett, 2011).
pIC50: −log10 of the molar value. Calls of active or inactive are those of the source. No cut-off for these calls is given here.

Columns and labels:
[1] = target: T1, DNA topoisomerase 1 (Homo sapiens) (UniProt P11387); assay: Inhibition of topoisomerase 1-mediated relaxation of supercoiled pBR322 DNA at 6.25 to 100 uM after 30 mins by […]
T1 sequence (whole entry): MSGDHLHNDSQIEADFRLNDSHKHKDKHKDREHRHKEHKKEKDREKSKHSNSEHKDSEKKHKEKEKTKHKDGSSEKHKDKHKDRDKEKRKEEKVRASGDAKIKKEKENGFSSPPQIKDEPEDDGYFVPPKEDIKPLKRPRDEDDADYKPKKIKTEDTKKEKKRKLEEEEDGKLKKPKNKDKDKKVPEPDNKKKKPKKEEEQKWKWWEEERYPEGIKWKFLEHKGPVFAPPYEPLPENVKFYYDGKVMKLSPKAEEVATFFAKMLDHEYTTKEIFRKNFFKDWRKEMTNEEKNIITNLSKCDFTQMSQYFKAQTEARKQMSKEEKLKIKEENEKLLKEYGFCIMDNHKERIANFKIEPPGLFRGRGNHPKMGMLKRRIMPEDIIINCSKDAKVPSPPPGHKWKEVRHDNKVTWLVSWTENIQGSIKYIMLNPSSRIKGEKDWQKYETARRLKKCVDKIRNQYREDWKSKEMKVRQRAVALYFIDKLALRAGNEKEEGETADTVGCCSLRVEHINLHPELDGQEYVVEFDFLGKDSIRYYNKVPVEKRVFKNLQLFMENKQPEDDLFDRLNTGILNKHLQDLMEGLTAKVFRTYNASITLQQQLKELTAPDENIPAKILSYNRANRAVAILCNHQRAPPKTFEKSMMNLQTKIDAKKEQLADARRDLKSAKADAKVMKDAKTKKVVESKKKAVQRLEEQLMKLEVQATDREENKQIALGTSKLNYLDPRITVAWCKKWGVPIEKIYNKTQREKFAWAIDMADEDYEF
Summary of the method: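 Supercoiled pBR322 DNA incubated with topoisomerase I (1 unit) with or without drug, 37 °C, 30 min; stopped with 10% SDS; products resolved on 1% agarose gel, supercoiled versus relaxed bands scored; camptothecin as reference.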

Bel-7402 = assay: Cytotoxicity against human Bel7402 cells after 3 days; type: functional, cell-based
Summary of the method: (§1)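 HL60 (leukaemia), A549 (lung) and BEL-7402 (liver) human tumour cells exposed to compounds for 3 days; viability read by MTT assay and SRB assay; IC50 (half-maximal inhibitory concentration) reported.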

A549 [2] = assay: Cytotoxicity against human A549 cells after 3 days; type: functional, cell-based; summary of the method: as §1
HL-60 = assay: Cytotoxicity against human HL60 cells after 3 days; type: functional, cell-based; summary of the method: as §1
[3] = Chemical stability of the compound in phosphate saline buffer at pH 7.4 at 50 umol/L by HPLC analysis in presence of HAS; type: physicochemical; conditions: pH 7.4, 50 µM
Summary of the method: (§2)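 Lactone stability followed by HPLC with fluorescence detection; drug at 50 μmol/L incubated at pH 7.4, 37 °C in PBS, PBS with human serum albumin, or human blood; each point mean of three determinations, uncertainty 10% or less.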

A549 [4] = assay: Cell cycle arrest in human A549 cells assessed as accumulation at S phase at 50 uM after 24 hrs by flow cytometry (reference value: 27.52%); type: functional
[5] = Chemical stability of the compound in phosphate saline buffer at pH 7.4 at 50 umol/L by HPLC analysis; type: physicochemical; conditions: pH 7.4, 50 µM; summary of the method: as §2
A549 [6] = assay: Cell cycle arrest in human A549 cells assessed as accumulation at G2/M phase at 50 uM after 24 hrs by flow cytometry (reference value: 10.34%); type: functional
[7] = Chemical stability of the compound in phosphate saline buffer at pH 7.4 at 50 umol/L by HPLC analysis in presence of human blood; type: physicochemical; conditions: pH 7.4, 50 µM; summary of the method: as §2
A549 [8] = assay: Cell cycle arrest in human A549 cells assessed as accumulation at S phase at 12.5 uM after 24 hrs by flow cytometry (reference value: 27.52%); type: functional
A549 [9] = assay: Cell cycle arrest in human A549 cells assessed as accumulation at G2/M phase at 25 nM after 24 hrs by flow cytometry (reference value: 10.34%)
A549 [10] = assay: Cell cycle arrest in human A549 cells assessed as accumulation at G0/G1 phase at 25 nM after 24 hrs by flow cytometry (reference value: 62.14%)
A549 [11] = assay: Cell cycle arrest in human A549 cells assessed as accumulation at G0/G1 phase at 12.5 uM after 24 hrs by flow cytometry (reference value: 62.14%); type: functional
A549 [12] = assay: Cell cycle arrest in human A549 cells assessed as accumulation at S phase at 25 nM after 24 hrs by flow cytometry (reference value: 27.52%)
A549 [13] = assay: Cell cycle arrest in human A549 cells assessed as accumulation at G0/G1 phase at 50 uM after 24 hrs by flow cytometry (reference value: 62.14%); type: functional
A549 [14] = assay: Cell cycle arrest in human A549 cells assessed as accumulation at G2/M phase at 12.5 uM after 24 hrs by flow cytometry (reference value: 10.34%); type: functional

CC[C@@]1(O)C(=O)OCc2c1cc1n(c2=O)Cc2cc3cc(-c4ccncc4)ccc3nc2-1 [listing 1 of 2 here]
inhibition [1]: Active

CC[C@@]1(O)C(=O)OCc2c1cc1n(c2=O)Cc2cc3cc(-c4ccsc4)ccc3nc2-1
pIC50 (Bel-7402; Homo sapiens, Bel-7402, 72 h): 6.64
pIC50 (A549 [2]; Homo sapiens, A549, 72 h): 7.92
pIC50 (HL-60; Homo sapiens, HL-60, 72 h): 7.43

CC[C@@]1(O)C(=O)OCc2c1cc1n(c2=O)Cc2cc3cc(-c4cccc(N(C)C)c4)ccc3nc2-1
pIC50 (Bel-7402; Homo sapiens, Bel-7402, 72 h): 6.74
pIC50 (A549 [2]; Homo sapiens, A549, 72 h): 7.40
pIC50 (HL-60; Homo sapiens, HL-60, 72 h): 7.89

CC[C@@]1(O)C(=O)OCc2c1cc1n(c2=O)Cc2cc3cc(-c4cccnc4)ccc3nc2-1
pIC50 (Bel-7402; Homo sapiens, Bel-7402, 72 h): 6.42
pIC50 (A549 [2]; Homo sapiens, A549, 72 h): 7.17
pIC50 (HL-60; Homo sapiens, HL-60, 72 h): 7.49

CC[C@@]1(O)C(=O)OCc2c1cc1n(c2=O)Cc2cc3cc(-c4ccc(O)cc4)ccc3nc2-1
pIC50 (Bel-7402; Homo sapiens, Bel-7402, 72 h): 5.98
pIC50 (A549 [2]; Homo sapiens, A549, 72 h): 6.85
pIC50 (HL-60; Homo sapiens, HL-60, 72 h): 7.70

CC[C@@]1(O)C(=O)OCc2c1cc1n(c2=O)Cc2cc3cc(-c4ccc(Cl)cc4)ccc3nc2-1
pIC50 (Bel-7402; Homo sapiens, Bel-7402, 72 h): 5.51
pIC50 (A549 [2]; Homo sapiens, A549, 72 h): 6.49
pIC50 (HL-60; Homo sapiens, HL-60, 72 h): 6.52

CC[C@@]1(O)C(=O)OCc2c1cc1n(c2=O)Cc2cc3cc(-c4ccc(OC)cc4)ccc3nc2-1
pIC50 (Bel-7402; Homo sapiens, Bel-7402, 72 h): 5.23
pIC50 (A549 [2]; Homo sapiens, A549, 72 h): 6.30
pIC50 (HL-60; Homo sapiens, HL-60, 72 h): 6.11

CC[C@@]1(O)C(=O)OCc2c1cc1n(c2=O)Cc2cc3cc(-c4ccc(C(=O)O)cc4)ccc3nc2-1
pIC50 (Bel-7402; Homo sapiens, Bel-7402, 72 h): 4.86
pIC50 (A549 [2]; Homo sapiens, A549, 72 h): 4.94
pIC50 (HL-60; Homo sapiens, HL-60, 72 h): 5.84

CC[C@@]1(O)C(=O)OCc2c1cc1n(c2=O)Cc2cc3cc(-c4cnc5ccccc5c4)ccc3nc2-1
pIC50 (Bel-7402; Homo sapiens, Bel-7402, 72 h): 5.18
pIC50 (A549 [2]; Homo sapiens, A549, 72 h): 5.23
pIC50 (HL-60; Homo sapiens, HL-60, 72 h): 5.84

CC[C@@]1(O)C(=O)OCc2c1cc1n(c2=O)Cc2cc3cc(-c4ccccc4N(C)C)ccc3nc2-1
pIC50 (Bel-7402; Homo sapiens, Bel-7402, 72 h): 5.82
pIC50 (A549 [2]; Homo sapiens, A549, 72 h): 6.64
pIC50 (HL-60; Homo sapiens, HL-60, 72 h): 6.80

CC[C@@]1(O)C(=O)OCc2c1cc1n(c2=O)Cc2cc3cc(-c4cccc(C(=O)OC)c4)ccc3nc2-1
pIC50 (Bel-7402; Homo sapiens, Bel-7402, 72 h): 5.29
pIC50 (A549 [2]; Homo sapiens, A549, 72 h): 7.64
pIC50 (HL-60; Homo sapiens, HL-60, 72 h): 7.31

CC[C@@]1(O)C(=O)OCc2c1cc1n(c2=O)Cc2cc3cc(-c4cccs4)ccc3nc2-1
pIC50 (Bel-7402; Homo sapiens, Bel-7402, 72 h): 7.10
pIC50 (A549 [2]; Homo sapiens, A549, 72 h): 8.00
pIC50 (HL-60; Homo sapiens, HL-60, 72 h): 7.32

CC[C@@]1(O)C(=O)OCc2c1cc1n(c2=O)Cc2cc3cc(-c4ccc(N(C)C)cc4)ccc3nc2-1
pIC50 (Bel-7402; Homo sapiens, Bel-7402, 72 h): 4.44
pIC50 (A549 [2]; Homo sapiens, A549, 72 h): 5.57
pIC50 (HL-60; Homo sapiens, HL-60, 72 h): 5.54

CC[C@@]1(O)C(=O)OCc2c1cc1n(c2=O)Cc2cc3cc(-c4ccncc4)ccc3nc2-1 [listing 2 of 2 here]
Stability [3]: Stable
Activity (A549 [4]): 14.24%
Stability [5]: Stable
Activity (A549 [6]): 63.43%
Stability [7]: Stable
Activity (A549 [8]): 18.18%
Activity (A549 [9]): 38.41%
pIC50 (Bel-7402; Homo sapiens, Bel-7402, 72 h): 6.38
Activity (A549 [10]): 44.85%
Activity (A549 [11]): 59.61%
Activity (A549 [12]): 16.74%
pIC50 (A549 [2]; Homo sapiens, A549, 72 h): 7.17
pIC50 (HL-60; hl-60): 8.05
Activity (A549 [13]): 22.33%
Activity (A549 [14]): 22.22%

CC[C@@]1(O)C(=O)OCc2c1cc1n(c2=O)Cc2cc3cc(-c4ccncc4)ccc3nc2-1.Cl
Activity (A549 [4]): 0%
Activity (A549 [6]): 80.09%
Activity (A549 [8]): 15.74%
Activity (A549 [9]): 46.71%
pIC50 (Bel-7402; bel-7402): 6.34
Activity (A549 [10]): 31.29%
Activity (A549 [11]): 56.19%
Activity (A549 [12]): 22%
pIC50 (A549 [2]; a549): 7.21
pIC50 (HL-60; hl-60): 7.68
Activity (A549 [13]): 19.91%
Activity (A549 [14]): 28.07%

CC[C@@]1(O)C(=O)OCc2c1cc1n(c2=O)Cc2cc3cc(-c4ccc(C(=O)OC)cc4)ccc3nc2-1
pIC50 (Bel-7402; Homo sapiens, Bel-7402, 72 h): 6.19
pIC50 (A549 [2]; Homo sapiens, A549, 72 h): 6.29
pIC50 (HL-60; Homo sapiens, HL-60, 72 h): 6.55

CC[C@@]1(O)C(=O)OCc2c1cc1n(c2=O)Cc2cc3cc(-c4ccccc4Cl)ccc3nc2-1
pIC50 (Bel-7402; Homo sapiens, Bel-7402, 72 h): 5.61
pIC50 (A549 [2]; Homo sapiens, A549, 72 h): 5.95
pIC50 (HL-60; Homo sapiens, HL-60, 72 h): 6.23

CC[C@@]1(O)C(=O)OCc2c1cc1n(c2=O)Cc2cc3c(CN(C)C)c(O)ccc3nc2-1 [TOPOTECAN]
Activity (A549 [9]): 35.02%
pIC50 (Bel-7402; Homo sapiens, Bel-7402, 72 h): 6.33
Activity (A549 [10]): 40.04%
Activity (A549 [12]): 24.95%
pIC50 (A549 [2]; Homo sapiens, A549, 72 h): 7.15
pIC50 (HL-60; Homo sapiens, HL-60, 72 h): 7.28

CC[C@@]1(O)C(=O)OCc2c1cc1n(c2=O)Cc2cc3cc(-c4cccc(Cl)c4)ccc3nc2-1
pIC50 (Bel-7402; Homo sapiens, Bel-7402, 72 h): 6.03
pIC50 (A549 [2]; Homo sapiens, A549, 72 h): 7.17
pIC50 (HL-60; Homo sapiens, HL-60, 72 h): 7.00
